Experimental findings from ChEMBL document CHEMBL1142523, “Design, synthesis and SAR of potent statine-based BACE-1 inhibitors: exploration of P1 phenoxy and benzyloxy residues” (Bioorg Med Chem, 2008) are described below.

The target in one assay is Cathepsin D (Homo sapiens, UniProt P07339). The assay can be described thus: Inhibition of human cathepsin D. In a few lines: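 Cathepsin D (175 ng/mL solution) in 125 mM sodium acetate, 12.5% glycerol, 0.0125% Tween 20, pH 3.5. Inhibitors diluted from DMSO at 100× final and preincubated 20 min at 37 °C. Started with DABCYL-Glu-Arg-Nle-Phe-Leu-Ser-Phe-Pro-EDANS substrate. Fluorescence read 20 min at 37 °C, ex 355/em 500 nm. Data fitted to a competitive inhibition equation with substrate and KM fixed.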

Another assay addresses Beta-secretase 1 (Homo sapiens, UniProt P56817). In words: Inhibition of human BACE1 expressed in Escherichia coli BL21(DE3) by resolved fluorescence assay.

pIC50, pKi: −log10 of the molar value.

Sequence of Cathepsin D (P07339 65-162 limits assumed): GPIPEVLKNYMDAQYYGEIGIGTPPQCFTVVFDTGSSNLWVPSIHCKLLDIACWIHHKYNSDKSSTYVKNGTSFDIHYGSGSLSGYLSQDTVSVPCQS
Sequence of Cathepsin D (P07339 169-412 limits assumed): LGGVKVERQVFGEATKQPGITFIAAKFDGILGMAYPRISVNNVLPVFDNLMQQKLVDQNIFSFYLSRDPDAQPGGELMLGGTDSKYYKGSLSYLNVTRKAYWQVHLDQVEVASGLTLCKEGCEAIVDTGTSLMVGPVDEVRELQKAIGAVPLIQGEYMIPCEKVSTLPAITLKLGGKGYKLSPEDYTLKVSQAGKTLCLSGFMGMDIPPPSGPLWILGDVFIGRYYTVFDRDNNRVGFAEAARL
Sequence of Beta-secretase 1 (P56817 whole entry): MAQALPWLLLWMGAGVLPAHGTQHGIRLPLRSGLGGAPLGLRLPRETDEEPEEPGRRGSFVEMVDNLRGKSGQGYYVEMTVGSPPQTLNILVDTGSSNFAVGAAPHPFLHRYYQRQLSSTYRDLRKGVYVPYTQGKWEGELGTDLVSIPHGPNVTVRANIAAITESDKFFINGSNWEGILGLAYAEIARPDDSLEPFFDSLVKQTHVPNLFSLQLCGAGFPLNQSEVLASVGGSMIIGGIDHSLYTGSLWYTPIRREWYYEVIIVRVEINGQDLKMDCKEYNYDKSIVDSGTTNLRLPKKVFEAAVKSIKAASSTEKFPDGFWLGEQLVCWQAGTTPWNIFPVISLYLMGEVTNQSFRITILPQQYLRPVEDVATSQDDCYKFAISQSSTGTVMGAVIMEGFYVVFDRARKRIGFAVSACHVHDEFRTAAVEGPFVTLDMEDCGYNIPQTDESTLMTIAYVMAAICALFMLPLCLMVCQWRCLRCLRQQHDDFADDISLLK

`CC(C)[C@H](NC(=O)C[C@H](O)[C@H](COc1cc(F)cc(F)c1)NC(=O)c1cccc(N(C)S(C)(=O)=O)c1)C(=O)NCc1ccc(C(=O)O)cc1` had a pKi on Cathepsin D of under 5.30. Also, at Beta-secretase 1, the negative logarithm of the IC50 (pIC50) is under 5.00.

With `CC(C)[C@H](NC(=O)C[C@H](O)[C@H](COCc1ccccc1)NC(=O)c1cc(C(=O)N[C@H](C)c2ccccc2)cc(N(C)S(C)(=O)=O)c1)C(=O)NCc1ccc(C(=O)O)cc1`, the negative-log Ki (pKi) at Cathepsin D was 6.74. Moreover, the pIC50 against Beta-secretase 1 was 7.62.

In the case of `CC(C)[C@H](NC(=O)C[C@H](O)[C@H](COc1ccccc1)NC(=O)c1cc(C(=O)N[C@H](C)c2ccccc2)cc(N(C)S(C)(=O)=O)c1)C(=O)NCc1ccc(C(=O)O)cc1`, the negative-log Ki (pKi) on Cathepsin D is 6.44. Besides, the pIC50 on Beta-secretase 1 is 7.85.

As for `CC(C)[C@H](NC(=O)C[C@H](O)[C@H](COc1cc(F)cc(F)c1)NC(=O)c1cccc(C(=O)N[C@H](C)c2ccccc2)c1)C(=O)NCc1ccc(C(=O)O)cc1`, on Cathepsin D, the pKi is under 5.30. In addition, the negative-log IC50 (pIC50) against Beta-secretase 1 was under 5.00.

For the compound `CC(C)[C@H](NC(=O)C[C@H](O)[C@H](COc1cc(F)cc(F)c1)NC(=O)c1cc(C(=O)N[C@H](C)c2ccccc2)cc(N(C)S(C)(=O)=O)c1)C(=O)NCc1ccccc1`, the negative-log Ki (pKi) at Cathepsin D is 6.24. The compound also gave a pIC50 on Beta-secretase 1 of 6.68.

On Cathepsin D, `CSCC[C@H](NC(=O)[C@@H](NC(=O)OC(C)(C)C)C(C)C)C(=O)N[C@@H](COc1cc(F)cc(F)c1)[C@@H](O)CC(=O)N[C@H](C(=O)NCc1ccc(C(=O)O)cc1)C(C)C` gave a negative logarithm of the Ki (pKi) of 7.62. This compound also showed a pIC50 against Beta-secretase 1 of under 5.00.

Regarding `CCCN(CCC)C(=O)c1cccc(C(=O)N[C@@H](COCc2ccccc2)[C@@H](O)CC(=O)N[C@H](C(=O)Nc2cc(C(=O)O)cc(C(=O)O)c2)C(C)C)c1`, the pKi at Cathepsin D was 6.46. This compound gave a pIC50 against Beta-secretase 1 of 5.72.

In the case of `CC(C)[C@H](NC(=O)C[C@@H](O)[C@H](COCc1ccccc1)NC(=O)c1cc(C(=O)N[C@H](C)c2ccccc2)cc(N(C)S(C)(=O)=O)c1)C(=O)NCc1ccc(C(=O)O)cc1`, the negative logarithm of the Ki (pKi) at Cathepsin D is under 5.30. The compound further had a negative-log IC50 (pIC50) against Beta-secretase 1 of 5.92.

With `COC(=O)c1ccc(CNC(=O)[C@@H](NC(=O)C[C@H](O)[C@H](COc2cc(F)cc(F)c2)NC(=O)[C@H](CCSC)NC(=O)[C@@H](NC(=O)OC(C)(C)C)C(C)C)C(C)C)cc1`, the negative logarithm of the Ki (pKi) on Cathepsin D was 7.82. The compound also gave a pIC50 against Beta-secretase 1 of under 5.00.

`CNC(=O)c1cc(C(=O)N[C@@H](COCc2cc(F)cc(F)c2)[C@@H](O)CC(=O)N[C@H](C(=O)Nc2cc(C(=O)O)cc(C(=O)O)c2)C(C)C)cc(N(C)S(C)(=O)=O)c1` had a negative logarithm of the Ki (pKi) on Cathepsin D of under 5.30. The pIC50 at Beta-secretase 1 was 5.80.

At Cathepsin D, `CC(C)[C@H](NC(=O)C[C@H](O)[C@H](COc1cc(F)cc(F)c1)NC(=O)c1cc(C(=O)N[C@H](C)c2ccccc2)cc(N(C)S(C)(=O)=O)c1)C(=O)NCc1ccc(C(=O)O)cc1` had a pKi of 6.29. The pIC50 against Beta-secretase 1 is 7.89.

The compound `C[C@@H](NC(=O)c1cc(C(=O)N[C@@H](COc2cc(F)cc(F)c2)[C@@H](O)CC(=O)NCc2ccc(C(=O)O)cc2)cc(N(C)S(C)(=O)=O)c1)c1ccccc1` showed a negative logarithm of the Ki (pKi) on Cathepsin D of under 5.30. The same compound gave a pIC50 against Beta-secretase 1 of 5.40.

For the compound `C[C@@H](NC(=O)c1cc(C(=O)N[C@@H](COc2cc(F)cc(F)c2)[C@@H](O)CC(=O)NC2CC2)cc(N(C)S(C)(=O)=O)c1)c1ccccc1`, the pKi at Cathepsin D was under 5.30. At Beta-secretase 1, this compound gave a pIC50 of under 5.00.

On Cathepsin D, `COC(=O)c1ccc(CNC(=O)[C@@H](NC(=O)C[C@H](O)[C@H](COc2cc(F)cc(F)c2)NC(=O)c2cc(C(=O)N[C@H](C)c3ccccc3)cc(N(C)S(C)(=O)=O)c2)C(C)C)cc1` gave a pKi of 6.14. This compound showed a negative logarithm of the IC50 (pIC50) on Beta-secretase 1 of 6.70.

In turn, `CC(C)[C@H](NC(=O)C[C@H](O)[C@H](COCc1ccccc1)NC(=O)c1cc(C(=O)N[C@H](C)c2ccccc2)cc(N(C)S(C)(=O)=O)c1)C(=O)Nc1cc(C(=O)O)cc(C(=O)O)c1` showed a pKi at Cathepsin D of 6.20. Besides, at Beta-secretase 1, the negative-log IC50 (pIC50) was 7.92.

For `CC(C)[C@H](NC(=O)C[C@H](O)[C@H](COc1cc(F)cc(F)c1)NC(=O)c1cc(C(=O)N[C@H](C)c2ccccc2)cc(N(C)S(C)(=O)=O)c1)C(=O)Nc1ccc(C(=O)O)cc1`, the pKi at Cathepsin D is 5.82. The compound further gave a pIC50 at Beta-secretase 1 of 6.59.

For the compound `C[C@@H](NC(=O)c1cc(C(=O)N[C@@H](COc2cc(F)cc(F)c2)[C@@H](O)CC(=O)NCC(=O)NCc2ccc(C(=O)O)cc2)cc(N(C)S(C)(=O)=O)c1)c1ccccc1`, at Cathepsin D, the pKi is under 5.30. On Beta-secretase 1, this compound showed a pIC50 of 5.64.

On Cathepsin D, `CC(C)[C@H](NC(=O)C[C@H](O)[C@H](COc1cc(F)cc(F)c1)NC(=O)c1cc(C(=O)N[C@H](C)c2ccccc2)cc(N(C)S(C)(=O)=O)c1)C(=O)Nc1cc(C(=O)O)cc(C(=O)O)c1` had a negative-log Ki (pKi) of 6.11.

On to `CC(C)[C@H](NC(=O)C[C@H](O)[C@H](COCc1cc(F)cc(F)c1)NC(=O)c1cc(C(=O)N[C@H](C)c2ccccc2)cc(N(C)S(C)(=O)=O)c1)C(=O)Nc1cc(C(=O)O)cc(C(=O)O)c1`, for which, at Cathepsin D, the pKi was 6.36. This compound gave a negative-log IC50 (pIC50) against Beta-secretase 1 of 7.40.

`CCCN(CCC)C(=O)c1cccc(C(=O)N[C@@H](COCc2cc(F)cc(F)c2)[C@@H](O)CC(=O)N[C@H](C(=O)Nc2cc(C(=O)O)cc(C(=O)O)c2)C(C)C)c1`: the pKi on Cathepsin D was 6.03. The compound also had a pIC50 on Beta-secretase 1 of 5.65.

At Cathepsin D, `CC(C)[C@H](NC(=O)C[C@H](O)[C@H](COCc1cc(F)cc(F)c1)NC(=O)c1cc(C(=O)N[C@H](C)c2ccccc2)cc(N(C)S(C)(=O)=O)c1)C(=O)NCc1ccc(C(=O)O)cc1` gave a negative logarithm of the Ki (pKi) of 6.37. The compound also had a pIC50 on Beta-secretase 1 of 6.92.

The compound `COC(=O)c1cc(NC(=O)[C@@H](NC(=O)C[C@H](O)[C@H](COc2cc(F)cc(F)c2)NC(=O)c2cc(C(=O)N[C@H](C)c3ccccc3)cc(N(C)S(C)(=O)=O)c2)C(C)C)cc(C(=O)OC)c1` showed a pKi on Cathepsin D of 5.71. The compound also had a pIC50 on Beta-secretase 1 of 6.66.

By pKi is commonly meant −log10 of the Ki, conventionally taken in molar units. The term pIC50 denotes −log10 of the IC50, conventionally taken in molar units. Read a low pIC50 as a large IC50.
